The test system of one series is 17–71. As to the kind of experiment: Cytotoxicity, MTS cell viability assay. The series is classed as cell-based. The note with it: read-out: 72 hour IC50, 17–71 dog lymphoma, exposure 72 h. Background: Formazan colour is commonly taken as a measure of viable cells.
The test system of the next series is SK-Mel-5. The series can be described thus: Cytotoxicity, sulforhodamine B assay. The note with it: read-out: 72 hour IC50; SK-Mel-5 human melanoma; exposure 72 h. Type of series: cell-based.
The subject of a further series is OSW. As to the kind of experiment: Cytotoxicity, sulforhodamine B assay. Type of series: cell-based. The settings on record: read-out: 72 hour IC50; OSW dog lymphoma; exposure 72 h.
The test system of another series is GL-1. As to the kind of experiment: Cytotoxicity, sulforhodamine B assay. Type of series: cell-based. The note with it: read-out: 72 hour IC50; GL-1 dog lymphoma; exposure 72 h. In general terms: Sulforhodamine B stains cellular protein and so reports cell mass.
For the next series, the system named is EL-4. As to the kind of experiment: Cytotoxicity, sulforhodamine B assay. The series is classed as cell-based. The settings on record: read-out: 72 hour IC50; EL-4 mouse lymphoma; exposure 72 h.
For series [1], the system named is C57/BL6 mice. The settings on record: mouse, in vivo.
Another series has as its target T1, procaspase-3 D3A (Homo sapiens, UniProt P42574, D175A/D28A/D9A).
T1 sequence (P42574 1-277 D9A/D28A/D175A): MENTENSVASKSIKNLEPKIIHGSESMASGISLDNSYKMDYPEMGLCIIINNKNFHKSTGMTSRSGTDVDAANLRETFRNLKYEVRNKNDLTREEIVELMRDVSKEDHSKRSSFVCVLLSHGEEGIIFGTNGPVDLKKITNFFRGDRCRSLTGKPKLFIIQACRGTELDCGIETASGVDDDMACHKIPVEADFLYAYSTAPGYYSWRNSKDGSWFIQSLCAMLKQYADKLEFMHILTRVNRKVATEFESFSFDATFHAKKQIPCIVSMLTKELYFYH
The series can be described thus: Procaspase-3 activation. The series is classed as biochemical. The note with it: 50 µM compound; for Incubation time to maximal activity: procaspase-3 7.5 µM, zinc 10 µM. A digest of the protocol:
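Zinc-free uncleavable procaspase-3 (D9A/D28A/D175A), recombinantly expressed, at 7.5 µM in Chelex-treated 50 mM Hepes, 300 mM NaCl. Incubated with 10 µM ZnSO4. Basal activity read with 200 µM Ac-DEVD-pNA at 405 nm. Vehicle or test compound then added to 50 µM final and activity re-read every 20 min. Activity was taken from the slope and normalised to a zinc-free sample (100%) and DMSO (0%), n=3.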

The next series relates to MDA-MB-231. As to the kind of experiment: Cytotoxicity, sulforhodamine B assay. Type of series: cell-based. The settings on record: read-out: 72 hour IC50; MDA-MB-231 human breast; exposure 72 h.
The conditions of series [2]: read-out: Kd of PAC-1:Zn^2+; cited from earlier work.
For a further series, the system named is HeLa. The series can be described thus: Cytotoxicity, sulforhodamine B assay. Type of series: cell-based. The settings on record: read-out: 72 hour IC50; HeLa human cervical; exposure 72 h.
The test system of series [3] is C57/BL6 mice. As to the kind of experiment: Toxicity determination in mice after tail vein injection.
The nature of series [4]: Pharmacokinetics in mice after tail vein injection. The series is classed as in vivo, C57/BL6 mice.
The next series has as its system U-937. The series can be described thus: Cytotoxicity, sulforhodamine B assay. The settings on record: read-out: 72 hour IC50, exposure time 72 h. The series is classed as cell-based, Human.
The next series deals with healthy dog. The series can be described thus: Toxicity of intravenous PAC-1 in a healthy dog. The series is classed as in vivo. The settings on record: 25 mg/kg as a 5-minute intravenous infusion; transient, not life-limiting.
The subject of a further series is Jurkat. The series can be described thus: Cytotoxicity, sulforhodamine B assay. Type of series: cell-based. The note with it: read-out: 72 hour IC50; Jurkat human leukemia; exposure 72 h.
Series [5] is described as follows: Pharmacokinetics in healthy research dogs, single IV dose. The note with it: 25 mg/kg IV; individual dogs Hound A-D. The series is classed as in vivo.

SMILES strings stand for the structures. Values joined by “and” are separate entries in the source; they are usually repeats but may differ in a detail not shown here. Identical values can stand only once.

By IC50 is commonly meant the concentration that gives 50% inhibition. By Kd is commonly meant the equilibrium constant for the complex coming apart. With `C=CCc1cccc(/C=N/NC(=O)CN2CCN(Cc3ccccc3)CC2)c1O` [PAC-1], the IC50 with 17–71 amounted to 2.5 ± 0.9 µM; in the series with SK-Mel-5, 11.5 ± 3.6 µM; in the series on OSW it was 8.6 ± 1.3 µM; in the series on GL-1 it was 4.9 ± 0.3 µM; with EL-4, 3.8 ± 0.9 µM; in the series on MDA-MB-231, 9.9 ± 1 µM. Further, the IC50 in the series on HeLa is 15.5 ± 3.8 µM; with U-937 it was 9.3 ± 0.5 µM; in the series on Jurkat, 5.7 ± 2.8 µM. The “Onset of neurotoxicity after drug administration” value in the series on C57/BL6 mice [1] is at most 5 min. The “Incubation time to maximal activity” value on procaspase-3 D3A was 5 min. For the same compound, the Kd in [2] was 0.052 ± 0.002 µM. The Resolution of neurotoxicity in the series with C57/BL6 mice [3] (in HPβCD via tail vein injection) is at most 2 h. In the series on C57/BL6 mice [3] (tail vein injection), the “Dose at which significant neurological symptoms first appear” value turned out to be 20 mg/kg. The “Dose where acute neurological symptoms are present” value in the series with C57/BL6 mice [3] (tail vein injection) was determined as 50 mg/kg. Further, the Peak plasma concentration in series [4] (20 mg/kg tail vein injection) is ~ 50 µM. Besides, in the series on healthy dog, the “Neurotoxicity in one healthy dog” value is reported as “grand mal seizure activity”.

As a reminder, the MRT is the average time that molecules of a dose stay in the body. As usually defined, the Tmax is the time from dosing to the highest level. Broadly, the Vss is a proportionality between amount in the body and measured concentration, not a real space. Read a low Vss as little distribution into tissue. Regarding `C=CCc1cccc(C=NNC(=O)CN2CCN(Cc3ccc(S(N)(=O)=O)cc3)CC2)c1O` [S-PAC-1], at procaspase-3 D3A, the “Incubation time to maximal activity” value was 5 min. In addition, on procaspase-3 D3A (procaspase-3 D3A 7.5 µM, ZnSO4 10 µM), the “Enhancement of enzymatic activity of the proenzyme” value was “enhances the enzymatic activity of the proenzyme by relief of zinc-mediated inhibition, although to a lesser degree than PAC-1”. In addition, the Peak plasma levels in series [4] (350 mg/kg tail vein injection, without signs of neurotoxicity) is ~ 3500 µM. Further, in [5], the AUMC0-inf is 93.63 h*h*ug/ml and 104.77 h*h*ug/ml and 90.48 h*h*ug/ml and 101.78 h*h*ug/ml; the Cls is 5.67 mL/min/kg and 5.58 mL/min/kg and 5.07 mL/min/kg and 5.28 mL/min/kg; the mean residence time MRT was 1.27 h and 1.40 h and 1.10 h and 1.29 h; the Tmax is 0.17 h. In series [5], the Vss is 0.4325 L/kg and 0.4708 L/kg and 0.3348 L/kg and 0.41 L/kg.

The values are drawn from paper PMC3113694 (Cancer research, 2010).
